# Source: PubChem BioAssay AID1885 (Broad Institute, 2009)
# Out of some 300,000 compounds screened, about 4,400 (1.5%) were called active.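 The calls were made as follows: active = mean inhibition across valid replicates above about 55% (limit read from the data); inconclusive = mean below that limit but half or more replicates reach it; inactive = mean below it, under half of replicates reach it.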 The full list was thinned out, with actives kept by preference.
# Experiment: inhibitors of intracellular T. cruzi growth, primary screen, luminescence, NIH3T3 host cells (AID 1885);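 also: signal also drops with host cell toxicity which is not excluded here; 0% = plate median of DMSO wells and 100% = zero luminescence signal; higher percent means less beta-gal luminescence so fewer parasites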
# Conditions: T. cruzi beta-gal in NIH3T3, luminescence, 90 h; stronger effect = higher value; concentration not given here
# Summary of the method: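 System: Mouse NIH/3T3 fibroblasts infected with β-gal-expressing T. cruzi Tulahuen C4 | Quantity: NIH/3T3 cells, 5,000 per well | Reagent: 5000 reporter trypomastigotes per well | Dosing: Compound pinned at 50 nL/well, DMSO | Schedule: 3 h host attachment, then at least 90 h co-culture | Detection: GalScreen luminescence, 60 min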
row,Compound,inhibition
1,Cc1cc(C)c2nc(SCCC#N)nc(C)c2c1,1.26% (inactive)
2,C=CCn1c(SCCOc2ccc(OC)cc2)nnc1C(NC(=O)c1ccc(OC)cc1)C(C)C (centres undefined),4.8% (inactive)
3,O=C1CN(C(=O)COc2c(Cl)cccc2Cl)c2ccccc2N1,-8.97% (inactive)
4,COc1ccc(C2CC(c3ccc([N+](=O)[O-])cc3)=NN2C(C)=O)cc1 (centres undefined),4.42% (inactive)
5,CCn1c(-c2cc(OC)ccc2OC)csc1=Nc1c(C)n(C)n(-c2ccccc2)c1=O,13.7% (inactive)
6,CNC(=O)C(=O)N/N=C/c1ccccn1,-8.15% (inactive)
7,Cc1cccc(NC(=O)c2cc([N+](=O)[O-])ccc2N2CCN(C)CC2)c1,2.53% (inactive)
8,COc1c(C(=O)N2CCCC2)ccc2ccccc12,-11.3% (inactive)
9,NC(=O)c1ccc(NC(=O)COC(=O)c2c3c(nc4ccccc24)/C(=C\c2ccc4c(c2)OCO4)CCC3)cc1,69.5% (active)
10,COc1ccc2cc(S(=O)(=O)Nc3ccccn3)ccc2c1,4.63% (inactive)
11,O=C(Nc1ccc(S(=O)(=O)N2CCCC2)cc1Cl)C1=COCCO1,-14.4% (inactive)
12,Cc1cc(C(=O)N/N=C/c2ccc(N3CCOCC3)cc2)c(C)o1,0.447% (inactive)
13,COc1ccc(C(=O)/C=C/c2ccc(-c3ccccc3)cc2)cc1CSCC(=O)O,-21% (inactive)
14,Cc1c(C(=O)OCC(=O)N2CCCC2=O)oc2ccccc12,-3.64% (inactive)
15,Cn1c(CCN2CCCC2)nc2cc(NS(=O)(=O)c3ccccc3)ccc21,9.31% (inactive)
16,CN1CCN(NC(=O)c2ccc(S(=O)(=O)N3CCCCCC3)cc2)CC1,68.3% (active)
17,C=CCOc1cccc(CNCc2cccnc2)c1,17.4% (inactive)
18,Cn1c2ccccc2c(=O)c2c(=O)n(Cc3ccco3)c(COc3ccccc3)nc21,62.2% (active)
19,CCN(C(=O)CSc1nnnn1-c1ccccc1OC)C1CCS(=O)(=O)C1 (centres undefined),-11.8% (inactive)
20,CC(=O)c1sc(NC(=O)CCCOc2ccccc2C)nc1C,-0.939% (inactive)
21,Cc1c(C)n2c(SCC(=O)NC3CCCC3)nnc2[nH]c1=O,-14.6% (inactive)
22,CC(C)CN(C(=O)Cn1c(=O)cnc2ccccc21)C1CCS(=O)(=O)C1 (centres undefined),11% (inactive)
23,O=[N+]([O-])c1ccc(NCCCN2CCOCC2)c(Cl)c1,10.6% (inactive)

row,Compound,inhibition
1,O=C(CSc1ncccn1)NCCc1ccccc1,-13.3% (inactive)
2,NC(N)=N/N=C/c1ccc(Cl)c([N+](=O)[O-])c1,60.6% (active)
3,Cc1ccc(C(=O)OC(C)CN2CCOCC2)cc1 (centres undefined),-11.2% (inactive)
4,COc1ccc(NS(=O)(=O)c2ccc(N3CCN(CCO)CC3)c([N+](=O)[O-])c2)cc1,-24.8% (inactive)
5,CCOc1cc(C(=O)O)ccc1OCCOc1ccccc1,3.5% (inactive)
6,O=C(Nc1ccccc1C(=O)Nc1ccncc1)c1ccc([N+](=O)[O-])cc1,31.4% (inactive)
7,Fc1ccc(CNCc2ccc(Br)cc2)cc1,-7.54% (inactive)
8,CC(C)COC(=O)c1ccc(NC(=O)C2C3C=CC(C3)C2C(=O)O)cc1 (centres undefined),1.59% (inactive)
9,Cc1n[nH]c(=O)c2c(NC(=O)COC(=O)c3ncc(Cl)c(Cl)c3Cl)oc(C)c12,-10.3% (inactive)
10,COc1cccc(NC(=O)CN(C)C(=O)CSCc2nc3scc(-c4cccs4)c3c(=O)[nH]2)c1,-4.78% (inactive)
11,O=C(CCN1CCN(C/C=C/c2ccccc2)CC1)Nc1cccc(F)c1,58.2% (active)
12,COc1ccc(CN2CCCC(C(=O)N3CCCCC3)C2)cc1 (centres undefined),27.2% (inactive)
13,Cc1cc(C)c(C)c(S(=O)(=O)N2CCN(C(=O)c3ccc4c(=O)n5c(nc4c3)CCC5)CC2)c1C,-5.27% (inactive)
14,CCN(CC)CCCSc1nc2ccccc2s1,69.6% (active)
15,Cc1cc(C)n(S(=O)(=O)c2cccc([N+](=O)[O-])c2)n1,19.3% (inactive)
16,CN(C(=O)CN1C(=O)NC(C)(CCc2ccccc2)C1=O)c1ccccc1 (centres undefined),-3.39% (inactive)
17,CCCCCCc1cc2cc(-c3nnc(-c4ccccc4)o3)c(=O)oc2cc1O,0.529% (inactive)
18,O=C(Nc1ccc(C(=O)O)cc1)/C(=C\c1ccccc1)NC(=O)c1ccc(Br)cc1,-8.09% (inactive)
19,COc1cc(CNCc2ccc3c(c2)OCO3)c([N+](=O)[O-])cc1OC,9.09% (inactive)
20,O=C(NCCC1CCCCN1S(=O)(=O)c1ccccc1)C(=O)NCC1CCCO1 (centres undefined),-5.32% (inactive)
21,CCCNC(=O)c1c(Cl)cnn1-c1ccc(C)cc1,-28% (inactive)
22,O=C(NC1CCCCC1)C1CCC(CNS(=O)(=O)c2ccccc2)CC1 (centres undefined),-8.43% (inactive)
23,O=C(Cc1ccc(S(=O)(=O)N2CCOCC2)s1)N1CCN(c2ccc(C(F)(F)F)cc2[N+](=O)[O-])CC1,31% (inactive)

row,Compound,inhibition
1,CN(C)CCOc1ccc(Cl)cc1C(C)(C)C,57.6% (active)
2,Cc1ccc(S(=O)(=O)N2CCN(C(=O)c3ccccc3-c3nc4ccccc4s3)CC2)c(C)c1,-3.66% (inactive)
3,O=C(OCCOCn1cc(Br)c(=O)[nH]c1=O)c1ccccc1,-6.18% (inactive)
4,COc1ccc(C2CC(=O)Oc3ccc(C(C)(C)C)cc32)cc1 (centres undefined),-9.82% (inactive)
5,Cc1cccc(NC(=O)c2sc(-c3ccccc3)nc2-c2ccc([N+](=O)[O-])cc2)c1,55.5% (active)
6,O=C(CSc1nnnn1-c1ccc(O)cc1)N1N=C(c2ccc3ccccc3c2)CC1c1ccccc1 (centres undefined),71.2% (active)
7,Cc1ccc(-c2nn(-c3ccccc3)cc2C(=O)NCCCN2CCCC2=O)cc1,-2.8% (inactive)
8,O=C(Nc1cccc(Br)c1)c1ccc2snnc2c1,10.3% (inactive)
9,CCOc1ccc(NC(=O)CCC(=O)NNC(=O)NC2CCCCC2)cc1,8.19% (inactive)
10,CCOc1cnc(C(=O)NNC(=O)c2ccccc2Br)o1,-24% (inactive)
11,Cc1ccc(CN(Cc2cccnc2)C(=S)Nc2cc(Cl)ccc2C)cc1,77.2% (active)
12,O=c1[nH]c(CCl)nc2cc(-c3ccc(Cl)cc3)sc12,55.8% (active)
13,COc1ccc(-c2c(NC(=O)c3ccco3)oc3ccc(Cl)cc3c2=O)cc1,-16.1% (inactive)
14,O=C(Cc1ccc(S(=O)(=O)N2CCOCC2)s1)NCCOc1ccccc1F,5.5% (inactive)
15,COc1cccc(Cn2cc(/C=N/NC(=O)c3cc(O)cc(O)c3)c3ccccc32)c1,-8.85% (inactive)
16,COc1ccc(CN2CCCC(N3CCc4ccccc4C3)C2)c(O)c1 (centres undefined),22.8% (inactive)
17,O=C(CC1SC(N2CCCC2)=NC1=O)Nc1ccc(C(=O)NCCc2ccc(F)cc2)cc1 (centres undefined),-6.73% (inactive)
18,O=C(N/N=C/c1cc(Br)c(O)c([N+](=O)[O-])c1)C(O)(c1ccccc1)c1ccccc1,-7.65% (inactive)
19,COc1cc2ccccc2cc1C(=O)Nc1ccncc1,6.55% (inactive)
20,O=C(NCCCN1CCOCC1)c1ccc(N2CCCC2)c([N+](=O)[O-])c1,8.18% (inactive)
21,Cc1cc(-c2ccc(/C=N/n3cnnc3)o2)c([N+](=O)[O-])cc1C,-3.12% (inactive)
22,CC(NC(=O)c1cc2cc(Cl)ccc2oc1=N)c1ccccc1 (centres undefined),-3.32% (inactive)
23,Brc1ccc(-c2csc(N/N=C/c3cccnc3)n2)cc1,69.8% (active)

row,Compound,inhibition
1,CCN(CC)S(=O)(=O)c1ccc(C(=O)N2CCN(C3=NS(=O)(=O)c4ccccc43)CC2)cc1,0.744% (inactive)
2,CC(C)=NN1C(=O)c2ccccc2NC1(C)C,-9.69% (inactive)
3,O=C(Nc1ccc2ccccc2c1)Nc1ccc2snnc2c1,57.6% (active)
4,CCN(CC)CCn1cnc2c1c(=O)[nH]c(=O)n2Cc1ccccc1,-8.26% (inactive)
5,CN1CCc2nc(SC(C(=O)O)c3ccccc3)c(C#N)c(-c3cccs3)c2C1 (centres undefined),64.4% (active)
6,C=CCNC(=S)N/N=C/c1ccc(C)s1,50.5% (inactive)
7,CCCOc1ccc(Cn2ccnc2)cc1[N+](=O)[O-],30.6% (inactive)
8,O=C(CSc1ccccn1)N1CCN(S(=O)(=O)c2ccc(Cl)cc2)CC1,-3.29% (inactive)
9,Fc1cc(Br)ccc1NC(=S)Nc1cccnc1,-15.3% (inactive)
10,Clc1ccc(C[n+]2cc(-c3ccccc3)n3c2CCC3)cc1,27.8% (inactive)
11,O=C(N/N=C/c1cccc([N+](=O)[O-])c1)c1ccncc1,-13.8% (inactive)
12,CN1CCN(/N=C/c2ccc(C#N)cc2)CC1,48.6% (inactive)
13,CCOc1ccc(NC(=O)CN(C)C(=O)c2c(C)noc2C)cc1OCC,0.476% (inactive)
14,CCCSc1nc2sc3c(c2c(=O)n1-c1ccc(OC)cc1)CCN(C)C3,57.4% (active)
15,CN(C)CCN(C(=O)CN1C(=O)c2ccccc2C1=O)c1nc2cc3c(cc2s1)OCCO3,66.3% (active)
16,CC(=O)N(CCCN(C)C)c1nc2ccc(C)cc2s1,57.7% (active)
17,Cc1cccc(C(=O)c2cccc(C)c2)c1,-0.776% (inactive)
18,O=S(=O)(NCCc1csc(-c2ccccc2)n1)c1cccnc1,8.42% (inactive)
19,Cc1ccc(N(CCC(=O)O)S(=O)(=O)c2cccc(C(F)(F)F)c2)cc1,-18.4% (inactive)
20,CC(C)CCNc1nc(N2CCCC2)c2c(c1C#N)CCN(C)C2,58.4% (active)
